Activity calls are given as the source filed them.
Assays:
Type in all cases: functional, cell-based
MCF7 [1] = assay: Cytotoxicity against human MCF7 cells after 48 hrs by SRB assay
How it was run: (§1)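 Cells grown in minimal essential medium with 10% FBS, penicillin and streptomycin, then exposed in triplicate to […] test agent or doxorubicin for 48 h at 37 °C under 5% CO2. Cells fixed with cold TCA, stained with 0.4% SRB in 1% acetic acid; bound dye dissolved in buffer, OD read at 565 nm. Viability expressed as % of untreated cells; IC50 by non-linear regression.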

MCF7 [2] = assay: Cytotoxicity against human MCF7 cells at 0.1 to 5 uM by SRB assay; conditions: TDE = time-dependent effect; how it was run: as §1
A549 [3] = assay: Cytotoxicity against human A549 cells after 48 hrs by SRB assay; how it was run: as §1
A549 [4] = assay: Cytotoxicity against human A549 cells at 0.1 to 5 uM by SRB assay; conditions: TDE = time-dependent effect; how it was run: as §1
SK-N-SH [5] = assay: Cytotoxicity against human SK-N-SH cells after 48 hrs by SRB assay; how it was run: as §1
SK-N-SH [6] = assay: Cytotoxicity against human SK-N-SH cells at 0.1 to 5 uM by SRB assay; conditions: TDE = time-dependent effect; how it was run: as §1
SK-N-SH [7] = assay: Cytotoxicity against human SK-N-SH cells at 0.5 uM after 48 hrs by SRB assay
SK-N-SH [8] = assay: Cytotoxicity against human SK-N-SH cells at 5 uM after 48 hrs by SRB assay; how it was run: as §1
SK-N-SH [9] = assay: Cytotoxicity against human SK-N-SH cells at 0.1 uM after 48 hrs by SRB assay; how it was run: as §1

Measured: Activity

O=C(O)c1cc(-c2ccccc2[N+](=O)[O-])nn1CC(O)COc1cccc2[nH]c3ccccc3c12 (stereo not drawn)
active: MCF7 [1] Dose-dependent effect | MCF7 [2] tde | A549 [3] Dose-dependent effect | A549 [4] tde | SK-N-SH [5] Dose-dependent effect | SK-N-SH [6] tde | SK-N-SH [7]

COc1cccc(-c2cc(C(=O)O)n(CC(O)COc3cccc4[nH]c5ccccc5c34)n2)c1 (stereo not drawn)
active: MCF7 [1] Dose-dependent effect | MCF7 [2] tde | A549 [3] Dose-dependent effect | A549 [4] tde | SK-N-SH [5] Dose-dependent effect | SK-N-SH [6] tde | SK-N-SH [7]

Cc1cccc(-c2cc(C(=O)O)n(CC(O)COc3cccc4[nH]c5ccccc5c34)n2)c1 (stereo not drawn)
active: MCF7 [1] Dose-dependent effect | MCF7 [2] tde | A549 [3] Dose-dependent effect | A549 [4] tde | SK-N-SH [8] | SK-N-SH [5] Dose-dependent effect | SK-N-SH [6] tde | SK-N-SH [7] | SK-N-SH [9]

COc1cccc2c1C(=O)c1c(O)c3c(c(O)c1C2=O)C[C@@](O)(C(=O)CO)C[C@@H]3O[C@H]1C[C@H](N)[C@H](O)[C@H](C)O1
active: MCF7 [1] Dose-dependent effect | MCF7 [2] tde | A549 [3] Dose-dependent effect | A549 [4] tde | SK-N-SH [5] Dose-dependent effect | SK-N-SH [6] tde

Cc1ccc(-c2cc(C(=O)O)n(CC(O)COc3cccc4[nH]c5ccccc5c34)n2)cc1 (stereo not drawn)
active: MCF7 [1] Dose-dependent effect | MCF7 [2] tde | A549 [3] Dose-dependent effect | A549 [4] tde | SK-N-SH [5] Dose-dependent effect | SK-N-SH [6] tde | SK-N-SH [7]

COc1ccc(-c2cc(C(=O)O)n(CC(O)COc3cccc4[nH]c5ccccc5c34)n2)cc1 (stereo not drawn)
active: MCF7 [1] Dose-dependent effect | MCF7 [2] tde | A549 [3] Dose-dependent effect | A549 [4] tde | SK-N-SH [8] | SK-N-SH [5] Dose-dependent effect | SK-N-SH [6] tde | SK-N-SH [7]

O=C(O)c1cc(-c2cccc([N+](=O)[O-])c2)nn1CC(O)COc1cccc2[nH]c3ccccc3c12 (stereo not drawn)
active: MCF7 [1] Dose-dependent effect | MCF7 [2] tde | A549 [3] Dose-dependent effect | A549 [4] tde | SK-N-SH [5] Dose-dependent effect | SK-N-SH [6] tde | SK-N-SH [7]

O=C(O)c1cc(-c2ccc([N+](=O)[O-])cc2)nn1CC(O)COc1cccc2[nH]c3ccccc3c12 (stereo not drawn)
active: MCF7 [1] Dose-dependent effect | MCF7 [2] tde | A549 [3] Dose-dependent effect | A549 [4] tde | SK-N-SH [5] Dose-dependent effect | SK-N-SH [6] tde | SK-N-SH [7]
